This is an account of results in ChEMBL document CHEMBL4480410, “Targeting the MKK7-JNK (Mitogen-Activated Protein Kinase Kinase 7-c-Jun N-Terminal Kinase) Pathway with Covalent Inhibitors” (J Med Chem, 2019).

Data set [1] deals with Tyrosine-protein kinase BTK (Homo sapiens) (UniProt Q06187). Briefly: Inhibition of BTK (unknown origin) at 1 uM by proQinase-based assay relative to control.
Data set [2] deals with T1, Tyrosine-protein kinase ITK/TSK (Homo sapiens) (UniProt Q08881).
T1 sequence (whole entry): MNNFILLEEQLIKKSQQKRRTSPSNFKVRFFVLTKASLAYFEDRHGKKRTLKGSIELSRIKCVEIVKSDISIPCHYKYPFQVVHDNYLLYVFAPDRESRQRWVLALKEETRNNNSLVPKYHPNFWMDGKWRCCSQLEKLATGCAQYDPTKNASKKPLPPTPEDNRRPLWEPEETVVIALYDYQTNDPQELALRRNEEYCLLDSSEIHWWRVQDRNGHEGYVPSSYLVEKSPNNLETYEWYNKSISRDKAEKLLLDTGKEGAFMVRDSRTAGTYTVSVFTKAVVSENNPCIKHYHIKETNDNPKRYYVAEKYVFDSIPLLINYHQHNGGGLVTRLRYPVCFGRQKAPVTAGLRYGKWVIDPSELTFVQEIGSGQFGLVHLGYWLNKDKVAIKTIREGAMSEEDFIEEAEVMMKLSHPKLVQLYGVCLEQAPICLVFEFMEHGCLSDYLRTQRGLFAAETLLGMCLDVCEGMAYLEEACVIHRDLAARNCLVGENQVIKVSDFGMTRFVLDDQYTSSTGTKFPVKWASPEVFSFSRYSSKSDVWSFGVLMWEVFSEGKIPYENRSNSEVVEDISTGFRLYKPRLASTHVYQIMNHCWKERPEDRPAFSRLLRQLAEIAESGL
Kind of data set: Inhibition of ITK (unknown origin) at 1 uM by proQinase-based assay relative to control.

Data set [3] concerns the target T2, Dual specificity mitogen-activated protein kinase kinase 7 (Mus musculus) (UniProt Q8CE90).
T2 sequence (whole entry): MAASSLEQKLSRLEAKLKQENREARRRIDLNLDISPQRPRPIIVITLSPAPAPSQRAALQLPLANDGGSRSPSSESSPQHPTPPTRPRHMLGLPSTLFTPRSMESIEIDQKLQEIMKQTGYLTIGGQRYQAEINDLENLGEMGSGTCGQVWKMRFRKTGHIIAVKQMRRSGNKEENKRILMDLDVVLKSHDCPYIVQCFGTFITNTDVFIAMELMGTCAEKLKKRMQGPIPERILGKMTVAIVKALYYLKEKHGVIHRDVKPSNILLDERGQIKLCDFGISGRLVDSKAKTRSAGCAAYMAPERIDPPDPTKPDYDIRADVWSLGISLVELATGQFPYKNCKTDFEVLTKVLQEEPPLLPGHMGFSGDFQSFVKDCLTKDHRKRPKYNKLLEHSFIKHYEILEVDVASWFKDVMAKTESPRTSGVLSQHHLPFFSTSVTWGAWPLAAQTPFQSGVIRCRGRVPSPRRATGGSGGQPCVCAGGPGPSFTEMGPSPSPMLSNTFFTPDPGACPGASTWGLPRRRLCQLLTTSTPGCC
Kind of data set: Inhibition of MKK7 in mouse DRG cells assessed as reduction in JNK phosphorylation at 1 uM after 2 hrs by Western blot analysis. Type of data set: cell-based. In short, it runs like this: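 Dissociated DRG neurons plated on laminin for 3 h, medium replaced, compound added for a further 2 h. Neurons lysed in RIPA buffer with phosphatase inhibitors. Western blots probed for phospho-cJun, cJun, phospho-JNK and JNK.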
A general note: A western blot detects proteins with antibodies after separation by electrophoresis.

The nature of data set [4]: Kinetic solubility of the compound in Hepes buffer at pH 7.4 after 90 mins. The class given is physicochemical. The settings on record: read-out: Kinetic_solubility. In short, it runs like this:
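Compound diluted from 10 mM DMSO stock to 500 µM final in 50 mM Hepes, pH 7.4, shaken 90 min at room temperature. Filtered through 0.2 µm PVDF, then OD scanned 250–500 nm in 10 nm steps. Solubility taken from AUC, normalized to a dilution in acetonitrile.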

Data set [5] is described as follows: Apparent permeability across apical to basolateral side in MDCK2-MDR1 cells at 10 uM after 2 hrs by transwell membrane based assay. The class given is ADME, cell-based, Canis lupus familiaris. The conditions noted are these: dog, MDCK-MDR1. In short, it runs like this:
(§1)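 Compound at 10 µM in HBSS added to apical or basolateral side of MDCKII-MDR1 monolayer, 2 h at 37 °C. Both sides quantified by LC-MS/MS; Papp A–B or B–A from receiver concentration and volume, time, membrane area and initial donor concentration.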

The nature of data set [6]: Apparent permeability across basolateral to apical side in MDCK2-MDR1 cells at 10 uM after 2 hrs by transwell membrane based assay. Type of data set: ADME, cell-based, Canis lupus familiaris. The settings on record: dog, MDCK-MDR1. The gist of the method:
as §1

Data set [7] can be described thus: Protein binding in mouse plasma at 5 uM after 6 hrs by LC/MS analysis. Type of data set: ADME, cell-free. The settings on record: read-out: PPB (converted). The gist of the method:
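Equilibrium dialysis of plasma with compound at 5 µM, 6 h at 37 °C; final compound concentrations determined by LC/MS to give percent bound.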

For data set [8], the target named is T3, Dual specificity mitogen-activated protein kinase kinase 7 (Homo sapiens) (UniProt O14733).
T3 sequence (whole entry): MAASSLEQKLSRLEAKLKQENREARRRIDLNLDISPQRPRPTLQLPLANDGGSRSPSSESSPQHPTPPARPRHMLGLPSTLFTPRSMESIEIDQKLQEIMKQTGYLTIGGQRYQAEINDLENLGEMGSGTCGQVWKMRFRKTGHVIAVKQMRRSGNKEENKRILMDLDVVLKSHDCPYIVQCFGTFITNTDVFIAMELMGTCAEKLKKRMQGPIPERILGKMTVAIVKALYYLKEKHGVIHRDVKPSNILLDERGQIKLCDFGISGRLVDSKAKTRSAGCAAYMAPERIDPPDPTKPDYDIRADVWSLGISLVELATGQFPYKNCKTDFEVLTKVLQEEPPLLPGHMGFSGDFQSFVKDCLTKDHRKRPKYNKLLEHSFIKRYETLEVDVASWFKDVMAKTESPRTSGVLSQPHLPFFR
Kind of data set: Covalent binding affinity to MKK7 (unknown origin) assessed as formation of covalent bond with Cys218 residues by MS/MS analysis. In short, it runs like this: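 Protein at 1 mg/mL incubated with 2-fold molar excess of compound, 30 min on ice, then denatured and run on 15% SDS gel. Band excised, reduced with 50 mM DTT (1 h, 37 °C), alkylated with 55 mM iodoacetamide (1 h, 20 °C), digested with 0.1 mg/mL trypsin 20 h at 30 °C, acidified with TFA. Analysed by ion-trap MS/MS.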

Broadly, the inhibition is the share of the control response that was lost under treatment. A word on the Papp A→B: it is the apparent permeability from the apical to the basolateral side of a cell layer. As a reminder, the Papp B→A is the apparent permeability from the basolateral to the apical side of a cell layer.

In brackets after ≈: the same amount, converted by molar mass. Activity calls are given as the source filed them. The rule behind the calls is not given here.

Sequence of Tyrosine-protein kinase BTK (Homo sapiens) (Q06187 whole entry): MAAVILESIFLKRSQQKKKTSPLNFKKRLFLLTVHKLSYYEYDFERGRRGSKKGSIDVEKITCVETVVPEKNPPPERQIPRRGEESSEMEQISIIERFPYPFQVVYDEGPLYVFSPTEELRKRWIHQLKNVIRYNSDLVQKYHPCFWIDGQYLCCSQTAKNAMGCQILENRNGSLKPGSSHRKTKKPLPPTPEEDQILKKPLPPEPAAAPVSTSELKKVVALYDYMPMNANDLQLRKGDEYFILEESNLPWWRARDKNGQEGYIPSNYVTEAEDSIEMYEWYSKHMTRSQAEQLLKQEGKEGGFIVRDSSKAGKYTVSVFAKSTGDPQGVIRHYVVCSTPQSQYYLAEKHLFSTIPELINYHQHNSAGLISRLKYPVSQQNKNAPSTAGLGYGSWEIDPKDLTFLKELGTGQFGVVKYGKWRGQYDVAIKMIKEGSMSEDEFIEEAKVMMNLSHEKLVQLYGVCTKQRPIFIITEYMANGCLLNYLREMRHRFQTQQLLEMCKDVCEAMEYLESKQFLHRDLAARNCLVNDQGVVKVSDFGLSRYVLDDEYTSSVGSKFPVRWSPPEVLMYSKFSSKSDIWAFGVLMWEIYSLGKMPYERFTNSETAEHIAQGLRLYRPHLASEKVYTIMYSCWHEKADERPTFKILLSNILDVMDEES

For `C=CC(=O)N1CCC[C@@H](n2nc(-c3cn(-c4ccc(C(C)=O)cc4)nn3)c3c(N)ncnc32)C1`, the inhibition in data set [1] and in data set [2] was > 50% throughout. In data set [3], the inhibition entry is “Active”. The solubility kinetic at 1.5 h in data set [4] came to 8 µM (≈ 3.66 µg/mL). In addition, the Papp A→B at 2 h, 10 µM in data set [5] was 9 ×10⁻⁶ cm/s. Also, the Papp B→A at 2 h, 10 µM in data set [6] amounted to 4 ×10⁻⁶ cm/s. Further, the fraction unbound at 6 h, 5 µM in data set [7] was 0.073. Also, in data set [8], the result was Active.
